One assay concerns the target T1, Ornithine decarboxylase (Mus musculus) (UniProt P00860).
T1 sequence (whole entry): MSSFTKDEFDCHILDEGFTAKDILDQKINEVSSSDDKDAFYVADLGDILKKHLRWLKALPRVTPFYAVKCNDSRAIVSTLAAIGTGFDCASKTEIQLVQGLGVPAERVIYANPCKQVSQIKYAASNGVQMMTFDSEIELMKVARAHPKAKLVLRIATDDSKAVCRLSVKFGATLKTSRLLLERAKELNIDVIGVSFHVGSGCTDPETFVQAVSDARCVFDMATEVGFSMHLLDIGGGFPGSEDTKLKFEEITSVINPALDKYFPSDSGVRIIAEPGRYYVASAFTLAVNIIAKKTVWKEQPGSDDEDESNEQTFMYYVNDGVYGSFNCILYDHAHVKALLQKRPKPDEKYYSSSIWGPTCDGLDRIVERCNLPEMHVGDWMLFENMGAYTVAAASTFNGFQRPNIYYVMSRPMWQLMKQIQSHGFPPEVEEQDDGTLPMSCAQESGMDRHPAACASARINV
As to the kind of experiment: (§1) Percent inhibition of TPA-induced ornithine decarboxylase activity. Format: functional. The conditions noted are these: tested as the 2H-labelled form; concentration not given here. In a few lines: (§2)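 Mouse epidermal ODC was induced by topical TPA on the back skin, with each retinoid applied topically to the back at 1.7 or 17 nmol. Each treatment used 3–6 groups of 3–4 mice. Epidermal ODC activity was measured by a previously described method and reported as % inhibition versus TPA-only controls (mean ± SE).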
As usually defined, the inhibition is the drop in the measured response relative to a control, in per cent. For the compound `CC1=C(/C=C/C(C)=C/C=C/C(C)=C/C(=O)O)C(C)(C)CCC1`, the inhibition is 90%.

The target in the next assay is T1, Ornithine decarboxylase (Mus musculus). The description is as §1. Format: functional. Also on record: concentration or dose not given beside the values. The note with it: concentration not given here. The gist of the method: as §2
The compound `CCOC(=O)/C=C(C)/C=C/C=C(C)/C=C/C1=CC2CCC1C2` (stereo not drawn) showed an inhibition of 54%. The same measure, in the same setting: as for `CCOC(=O)c1ccc(/C=C(C)/C=C/C2=C(C)CCCC2(C)C)cc1`, the figure is 80%.

On to `CCOC(=O)c1ccc(/C=C(C)/C=C/C23CC2(C)CCCC3(C)C)cc1` (stereo not drawn), for which the inhibition was determined as 80%. The same measure, in the same setting: as for `CCOC(=O)/C=C(C)/C=C/C=C(C)/C=C/C12CC1(C)CCCC2(C)C` (stereo not drawn), the figure is 70%; as for `CCOC(=O)\C=C(C)/C=C/C=C(C)/C=C/C12CC1(C)CCCC2(C)C` (stereo not drawn), 45%; as for `CC1=C(/C=C/C(C)=C/C=C/C(C)=C/C(=O)O)C(C)(C)CCC1`, 92%.

As to `CCOC(=O)/C=C(C)/C=C/C=C(C)/C=C/C1CC2CCC1C2` (stereo not drawn), the inhibition stood at 64%. The same measure, in the same setting: the same measure for `CCOC(=O)c1ccc(/C=C(C)/C=C/C23OC2(C)CCCC3(C)C)cc1` (stereo not drawn): 80%; for `CCOC(=O)/C=C(C)/C=C/C=C(C)/C=C/C1=C(C)C2(CCC1(C)C)CC2`: 72%; for `CCOC(=O)\C=C(C)/C=C/C=C(C)/C=C/C1=C(C)C2(CCC1(C)C)CC2`: 67%. In the case of `CC1=C(/C=C/C(C)=C/C=C/C(C)=C\C(=O)O)C(C)(C)CCC1`, the inhibition amounted to 96%.

Still in this assay, the particulars now being: tested as the 2H-labelled form, concentration not given here.
`CC1=C(/C=C/C(C)=C/C=C/C(C)=C/C(=O)O)C(C)(C)CCC1`: the inhibition is 90%.

(Values after ChEMBL document CHEMBL1121875, “Retinoic acid analogues with ring modifications. Synthesis and pharmacological activity” (J Med Chem, 1981).)
